Active and inactive are the calls of the source.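 The calls were made as follows, unless noted: active = viability loss from added drug above about 55%, and viability with drug at most 40%, in both replicates (limit read from the data, passing the limit was not always enough); inconclusive = both conditions met in only one replicate; inactive = neither replicate meets both conditions.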
Assays:
[1] = reducers of endogenous Her2 protein level, primary screen, SKBR3 breast tumor cells, AlphaScreen, ATP viability (AID 461;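 active = Her2 level under about 52% in both replicate screens, with viability over 70% of control, limit read from the data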;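 as to Her2 level: lower value means less Her2 protein in the cells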;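 as to viability: percent of carrier control wells set as 100% viability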); details: 18-24 h, measured here: SKBR3 viability, ATP luminescence, at 10 µM
[2] = target: Receptor tyrosine-protein kinase erbB-2 (Homo sapiens) (UniProt P04626); assay: as above; details: 18-24 h, at 10 µM, stronger effect = lower value
[3] = SK-BR-3 cell growth inhibitors, pilot screen, 24 h, human (AID 572;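 active = viability at or below 10% of carrier control in both of two separate runs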;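 also: compound exposure lasted between 18 and 24 h rather than exactly 24 h; 100% = carrier-treated control wells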); details: SK-BR-3 viability, CellTiter-Glo luminescence, at 10 µM, stronger effect = lower value
[4] = HUVEC growth inhibition – cell-based, human, primary screen (AID 575;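 active = viability at or below 30% in both replicate assays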;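 also: 100% = median of untreated cell wells with 0.1% DMSO on each plate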); details: HUVEC proliferation, CellTiter-Glo luminescence, 72 h; at 10 µM; stronger effect = lower value
Method in brief: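 Test system: primary human umbilical vein endothelial cells; medium: endothelial basal medium with 2% FBS plus growth supplements; dosing: 10 µM compound only; times: 72 h treatment at 37 °C; signal: CTG luminescence; read-out: % viability relative to median vehicle-well signal on each plate; control set: vehicle and MePR control wells; plate: 384-well, collagen-coated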

[5] = growth inhibitors of H69AR lung tumor, primary screen, human, duplicate replicates (AID 580;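 active = viability at or under a set limit in both replicates, limit being median viability minus 3 SD, cut at about 48% in these data, passing the limit was not always enough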;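 also: 100% = mean luminescence of untreated wells and 0% = no signal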); details: H69AR lung tumor cells viability, ATP luminescence, 72 h; at 10 µM; stronger effect = lower value
[6] = reversal of MRP1-mediated doxorubicin resistance, pilot screen, H69AR cells, doxorubicin co-treatment (AID 601); details: CellTiter-Glo, 72 h, at 10 µM; for differential viability (reversal): stronger effect = higher value
[7] = 384-well plate pilot, post-Golgi transport modulator project, inhibition of yeast transport mutant growth (AID 636; in the data active = inhibition above about 31%); details: absorbance 615 nm, about 18 h, stronger effect = higher value
[8] = growth suppression of yeast trafficking mutant, preliminary HTS, modulators of trafficking downstream of Golgi apparatus project, 1536-format plate, OD 615 nm (AID 637; in the data active = inhibition above about 30%); details: yeast transport mutant growth, absorbance 615 nm, 18 h; stronger effect = higher value
[9] = H69AR cells + 2 uM doxorubicin, measured here: viability with 2 uM doxorubicin, stronger effect = lower value
[10] = H69AR cells, compound alone cytotoxicity

Receptor tyrosine-protein kinase erbB-2 (Homo sapiens), sequence (P04626 whole entry, looked up): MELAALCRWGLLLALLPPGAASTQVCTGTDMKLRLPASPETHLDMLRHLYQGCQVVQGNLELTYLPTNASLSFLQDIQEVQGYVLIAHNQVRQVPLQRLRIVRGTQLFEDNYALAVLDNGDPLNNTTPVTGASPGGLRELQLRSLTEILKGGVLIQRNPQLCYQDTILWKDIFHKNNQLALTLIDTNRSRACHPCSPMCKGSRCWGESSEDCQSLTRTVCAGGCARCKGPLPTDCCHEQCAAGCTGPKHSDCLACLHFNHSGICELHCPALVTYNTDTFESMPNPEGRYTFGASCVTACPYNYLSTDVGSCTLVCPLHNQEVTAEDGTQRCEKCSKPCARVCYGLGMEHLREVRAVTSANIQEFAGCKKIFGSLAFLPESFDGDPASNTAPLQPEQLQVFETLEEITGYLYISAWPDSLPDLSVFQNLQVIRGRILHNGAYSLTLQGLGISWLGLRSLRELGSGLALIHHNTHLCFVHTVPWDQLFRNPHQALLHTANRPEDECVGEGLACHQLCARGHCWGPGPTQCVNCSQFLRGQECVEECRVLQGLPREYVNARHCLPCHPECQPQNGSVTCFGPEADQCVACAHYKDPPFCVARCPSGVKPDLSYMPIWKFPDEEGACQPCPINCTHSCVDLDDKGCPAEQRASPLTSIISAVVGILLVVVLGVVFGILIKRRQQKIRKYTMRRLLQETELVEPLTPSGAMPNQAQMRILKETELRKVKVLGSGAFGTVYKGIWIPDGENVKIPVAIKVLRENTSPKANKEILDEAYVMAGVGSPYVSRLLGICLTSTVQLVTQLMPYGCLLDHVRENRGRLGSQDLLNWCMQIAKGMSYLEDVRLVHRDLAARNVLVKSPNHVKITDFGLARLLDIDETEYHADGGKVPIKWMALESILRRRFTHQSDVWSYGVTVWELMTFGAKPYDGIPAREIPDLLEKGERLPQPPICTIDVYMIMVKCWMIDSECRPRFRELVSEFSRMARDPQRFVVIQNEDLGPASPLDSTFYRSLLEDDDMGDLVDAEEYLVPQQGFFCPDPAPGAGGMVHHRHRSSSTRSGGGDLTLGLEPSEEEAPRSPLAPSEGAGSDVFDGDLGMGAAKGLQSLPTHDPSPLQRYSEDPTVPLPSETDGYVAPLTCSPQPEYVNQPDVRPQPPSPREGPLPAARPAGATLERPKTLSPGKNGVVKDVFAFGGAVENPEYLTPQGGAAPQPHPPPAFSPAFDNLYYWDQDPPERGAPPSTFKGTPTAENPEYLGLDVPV

SMILES | viability [1] | Her2 level [2] | viability [3] | viability [4] | viability [5] | differential viability (reversal) ([6]; H69AR cells + 2 uM doxorubicin) | viability [6, 9] | viability [6, 10] | inhibition [7] | inhibition [8]
Cn1c(N2CCC(C(N)=O)CC2)nc2c1c(=O)n(Cc1ccc(Br)cc1)c(=O)n2C | 95% | 84.5% (inactive) | 95% (inactive) | 98.5% (inactive) | 102% (inactive) | 8.06% (inactive) | 93.8% | 102% | 3.38% (inactive) | -5.08% (inactive)
O=C(NCc1ccc(Cl)cc1)c1ccc(COCC(F)(F)F)o1 | 100% | 91% (inactive) | 100% (inactive) | 88.5% (inactive) | 101% (inactive) | 20.9% (inactive) | 79.7% | 101% | -1.45% (inactive) | -5.27% (inactive)
Cc1ccccc1OCc1nnc(SCC(=O)NCc2ccccc2)n1C | 96% | 84.5% (inactive) | 96% (inactive) | 88.4% (inactive) | 104% (inactive) | 8.75% (inactive) | 95.2% | 104% | -4.66% (inactive) | -3.02% (inactive)
COc1ccc(CC(=O)Nc2ccc(OC)c(NC(=O)c3ccco3)c2)cc1 | 91% | 106% (inactive) | 91% (inactive) | 85.8% (inactive) | 81.9% (inactive) | -9.55% (inactive) | 91.5% | 81.9% | 4% (inactive) | -2.38% (inactive)
CN(C)Cc1c(O)ccc2oc(Cc3ccccc3)cc12 | 90% | 86% (inactive) | 90% (inactive) | 91.2% (inactive) | 91% (inactive) | 11% (inactive) | 80% | 91% | -6.67% (inactive) | -2.42% (inactive)
Cc1cc(C)cc(-n2ccnc2SCC(=O)Nc2ccc3c(c2)OCCO3)c1 | 119% | 93.5% (inactive) | 119% (inactive) | 90.7% (inactive) | 99.3% (inactive) | 8.09% (inactive) | 91.2% | 99.3% | -6.05% (inactive) | -0.91% (inactive)
Cc1ccccc1Cn1ccc(NC(=O)c2cnn3c(C(F)(F)F)cc(-c4ccco4)nc23)n1 | 76.5% | 81% (inactive) | 76.5% (inactive) | 62.3% (inactive) | 60.4% (inactive) | 25.2% (inactive) | 35.3% | 60.4% | -4.13% (inactive) | 5.9% (inactive)
CC(C)(C)n1nnnc1C(c1cccc(C#N)c1)N1CCC(Cc2ccccc2)CC1 (stereo not given) | 87.5% | 86% (inactive) | 87.5% (inactive) | 114% (inactive) | 86.1% (inactive) | -0.44% (inactive) | 86.6% | 86.1% | -0.79% (inactive) | 1.77% (inactive)
COc1ccc(C2C(C(C)=O)=C(O)C(=O)N2C)c(OC)c1 (stereo not given) | 102% | 104% (inactive) | 102% (inactive) | 109% (inactive) | 114% (inactive) | 22.1% (inactive) | 91.7% | 114% | 1.3% (inactive) | -0.83% (inactive)
COCCCNC(=O)CSc1nc2ccc(N3CCOCC3)cc2c(=O)n1CCc1ccccc1 | 104% | 87% (inactive) | 104% (inactive) | 70.3% (inactive) | 94.9% (inactive) | -5.04% (inactive) | 99.9% | 94.9% | -2.73% (inactive) | -0.48% (inactive)
CS(=O)(=O)N1CCc2cc(C(=O)N3CCCCC3)ccc21 | 89.5% | 89% (inactive) | 89.5% (inactive) | 99.8% (inactive) | 96.6% (inactive) | 8.06% (inactive) | 88.5% | 96.6% | -3.42% (inactive) | 1.75% (inactive)
O=S(=O)(Nc1cccnc1)c1ccc2c(c1)OCCO2 | 91.5% | 92% (inactive) | 91.5% (inactive) | 99.7% (inactive) | 104% (inactive) | 12.1% (inactive) | 91.9% | 104% | -6.97% (inactive) | 3.17% (inactive)
N#CC(C(=O)CCN1C(=O)C2CC=CCC2C1=O)c1nc2ccccc2[nH]1 (stereo not given) | 116% | 98% (inactive) | 116% (inactive) | 95.9% (inactive) | 91.1% (inactive) | 3.88% (inactive) | 87.2% | 91.1% | -5.07% (inactive) | 6.23% (inactive)
O=C(CCSc1ccccc1)Nc1ccc(S(=O)(=O)N2CCOCC2)cc1 | 102% | 83.5% (inactive) | 102% (inactive) | 81.2% (inactive) | 104% (inactive) | 12.5% (inactive) | 91.6% | 104% | -9.18% (inactive) | -1.27% (inactive)
O=C1OC(N2CCN(c3ccccn3)CC2)c2ccccc21 (stereo not given) | 94% | 80.5% (inactive) | 94% (inactive) | 105% (inactive) | 96.8% (inactive) | 7.36% (inactive) | 89.4% | 96.8% | -4.53% (inactive) | 1.48% (inactive)
CC(C)(C)c1ccc(-c2nnc(SCCC#N)n2C2CCCC2)cc1 | 73.5% | 98.5% (inactive) | 73.5% (inactive) | 65.7% (inactive) | 78.8% (inactive) | 18.4% (inactive) | 60.5% | 78.8% | -4.32% (inactive) | -4.1% (inactive)

SMILES | viability [1] | Her2 level [2] | viability [3] | viability [4] | viability [5] | differential viability (reversal) ([6]; H69AR cells + 2 uM doxorubicin) | viability [6, 9] | viability [6, 10] | inhibition [7] | inhibition [8]
CCCCOc1ccc(-c2ncc(C(=O)OCC)c(N)n2)cc1 | 89.5% | 88% (inactive) | 89.5% (inactive) | 103% (inactive) | 90% (inactive) | 8.43% (inactive) | 81.5% | 90% | -6.8% (inactive) | -6.03% (inactive)
Cc1ccc(S(=O)(=O)NCCNC(=O)C2CCCNC2=O)cc1 (stereo not given) | 93.5% | 86.5% (inactive) | 93.5% (inactive) | 103% (inactive) | 105% (inactive) | 12% (inactive) | 92.9% | 105% | -4.67% (inactive) | 1.8% (inactive)
N#Cc1nc(-c2cccs2)oc1NCc1ccc(Cl)cc1 | 111% | 88.5% (inactive) | 111% (inactive) | 64.9% (inactive) | 73.8% (inactive) | -14.1% (inactive) | 87.9% | 73.8% | -5.66% (inactive) | 0.65% (inactive)
CC1=C(C(=O)NCc2ccccn2)C2(CCC(C)CC2)OC1=O (stereo not given) | 94.5% | 99% (inactive) | 94.5% (inactive) | 103% (inactive) | 89.4% (inactive) | -0.25% (inactive) | 89.7% | 89.4% | -5.47% (inactive) | -1.97% (inactive)
CC(=O)NC1(C(F)(F)F)NC(=O)N(CC(C)C)C1=O (stereo not given) | 103% | 109% (inactive) | 103% (inactive) | 91.1% (inactive) | 102% (inactive) | 18.8% (inactive) | 83.6% | 102% | -2.3% (inactive) | -0.66% (inactive)
COc1cccc(OCCSc2nnc3sc4ccccc4n23)c1 | 86% | 98% (inactive) | 86% (inactive) | 106% (inactive) | 85.3% (inactive) | -6.48% (inactive) | 91.8% | 85.3% | 2.73% (inactive) | 0.66% (inactive)
COc1cccc(NC(=O)CSc2nnnn2C(C)C)c1 | 118% | 86.5% (inactive) | 118% (inactive) | 97.9% (inactive) | 103% (inactive) | 13.7% (inactive) | 89.7% | 103% | -3.65% (inactive) | 0.79% (inactive)
COc1ccc(CCNC(=O)c2cc(C(C)C)on2)cc1OC | 95.5% | 101% (inactive) | 95.5% (inactive) | 96.6% (inactive) | 93.2% (inactive) | 9.6% (inactive) | 83.6% | 93.2% | 0.51% (inactive) | -0.67% (inactive)
CNc1ccc(C(O)(C(F)(F)F)C(F)(F)F)cc1C(O)(C(F)(F)F)C(F)(F)F | 98% | 73% (inactive) | 98% (inactive) | 76.8% (inactive) | 80.7% (inactive) | -3.27% (inactive) | 84% | 80.7% | -5.33% (inactive) | 5.25% (inactive)
Nc1nonc1-n1nnc(C(=O)c2ccccc2)c1-c1ccccc1 | 96.5% | 100% (inactive) | 96.5% (inactive) | 63.6% (inactive) | 99.4% (inactive) | 7.96% (inactive) | 91.4% | 99.4% | -6.58% (inactive) | 6.03% (inactive)
c1ccc(CSCc2cn3ccsc3n2)cc1 | 93.5% | 95.5% (inactive) | 93.5% (inactive) | 104% (inactive) | 99.1% (inactive) | 14.5% (inactive) | 84.6% | 99.1% | -0.27% (inactive) | -3.49% (inactive)
CCOC(=O)N1CCC(NC(=O)CCC(=O)N2CC(C)Oc3ccc(Cl)cc32)CC1 (stereo not given) | 104% | 96% (inactive) | 104% (inactive) | 94.6% (inactive) | 92.5% (inactive) | 6.71% (inactive) | 85.8% | 92.5% | -5.53% (inactive) | -9.33% (inactive)
CCCCCCNS(=O)(=O)c1ccc(Cl)s1 | 85% | 86.5% (inactive) | 85% (inactive) | 81.9% (inactive) | 89.1% (inactive) | 1.29% (inactive) | 87.8% | 89.1% | -4.4% (inactive) | 22.9% (inactive)
CCOc1cc(NC(=O)c2ccco2)c(OCC)cc1NC(=O)COc1ccccc1C | 67% | 77.5% (inactive) | 67% (inactive) | 60.9% (inactive) | 7.87% (active) | -4.53% (inactive) | 12.4% | 7.87% | -5.6% (inactive) | -6.19% (inactive)
N/C(Cn1nnc(-c2ccccc2)n1)=N\O | 97% | 87.5% (inactive) | 97% (inactive) | 112% (inactive) | 107% (inactive) | 11% (inactive) | 96.3% | 107% | -2.5% (inactive) | -5.08% (inactive)
Cn1c(=O)cc(SCC(=O)NCC2CCCO2)c2ccc(Cl)cc21 (stereo not given) | 88.5% | 88% (inactive) | 88.5% (inactive) | 89% (inactive) | 85.1% (inactive) | -4% (inactive) | 89.1% | 85.1% | -0.26% (inactive) | -3.71% (inactive)

— PubChem BioAssay
